WT yeast gro inh: growth inhibition of WT strain, primary screen, mitochondrial fusion inhibitor project, WT and mutant strains, chemical genetic; 190,000 compounds, 2.1% hits; mitochondrial fusion phenotypic screen; inhibition, % at 10 µM; in the data active = inhibition above about 58%; tested in S. cerevisiae
PMI activator: activators of human PMI, primary screen, biochemical, fluorescence intensity, near-Km mannose 6-phosphate; purified human PMI, coupled resazurin fluorescence, 20 min; stronger effect = higher value; 1 = vehicle control, 0 substrate-free wells; activation factor at 20 µM; 190,000 compounds, 0.005% hits; AID 1214, 2008;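 active = activation factor of 2 or more at 20 µM, relative to plate controls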
Target sequence (P34949 whole entry, looked up): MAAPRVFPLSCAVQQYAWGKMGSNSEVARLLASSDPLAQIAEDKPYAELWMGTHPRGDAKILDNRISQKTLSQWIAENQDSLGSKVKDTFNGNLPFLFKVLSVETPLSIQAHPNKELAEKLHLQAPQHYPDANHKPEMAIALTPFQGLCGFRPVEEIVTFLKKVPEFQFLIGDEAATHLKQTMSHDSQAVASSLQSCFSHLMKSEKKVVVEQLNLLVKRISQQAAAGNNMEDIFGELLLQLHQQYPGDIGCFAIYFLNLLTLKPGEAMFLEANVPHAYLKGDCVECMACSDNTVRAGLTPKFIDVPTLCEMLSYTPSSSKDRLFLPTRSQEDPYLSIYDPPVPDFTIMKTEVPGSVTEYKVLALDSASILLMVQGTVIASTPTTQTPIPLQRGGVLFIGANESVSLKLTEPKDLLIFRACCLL
L major viab: Leishmania major promastigote growth inhibition, primary screen | AID 1063, 2008 | inhibition, % at 10 µM | Leishmania major promastigotes, resazurin fluorescence viability | 200,000 compounds, 9% hits; in the data active = inhibition above about 50%;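 also: promastigotes grown with compound for 44 hours at 28 °C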
Diaphorase act: compounds boosting diaphorase resazurin reduction – biochemical, uHTS, resorufin fluorescence, counter-screen for diaphorase-coupled primary assays, primary screen; activation factor at 20 µM; 190,000 compounds, 0.005% hits; Diaphorase/resazurin coupled assay, 16 min; stronger effect = higher value; 1 = vehicle wells, 0 = NADH-free wells; AID 1229, 2008;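 active = diaphorase activity raised at least twofold by the compound at 20 µM; inactive = activation factor below 2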
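Test system: Clostridium kluyveri diaphorase, purified enzyme; input: enzyme 0.07 U/mL final; buffer or medium: 50 mM HEPES pH 7.4 with 4.542 mM MgCl2, 0.005% Tween 20; also added: 0.114 mM NADH and 0.1 mM resazurin, final amounts; schedule: 16 min enzyme reaction, ambient temperature; technique: fluorescence of resorufin, 544 nm excitation, 590 nm emission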
PMI act hi M6P: human PMI activators, high substrate, primary screen, biochemical, fluorescence intensity, near-saturating mannose 6-phosphate; Mannose-6-phosphate isomerase (Homo sapiens), P34949; coupled PMI enzyme assay, resazurin fluorescence, 20 min; stronger effect = higher value; 1 = untreated enzyme, 0 = substrate-free blank; 190,000 compounds, 0.34% hits; activation factor at 20 µM;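 active = activation factor of 2 or more at 20 µM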
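test system = human PMI in coupled enzyme assay | medium = HEPES-buffered pH 7.4 with magnesium and detergent | also added = 1.0 mM mannose-6-phosphate substrate with 0.22 mM NADP+ | compound = 20 µM single dose | times = 20 min incubation at room temperature | measured by = resorufin fluorescence (Ex 544/Em 590 nm) from resazurin via diaphorase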
* hit, by the source's call. Rows were chosen to be rich in hits. Some 10% of all compounds tested hit in one or more screens of this group.

SMILES	WT yeast gro inh	PMI activator	L major viab	Diaphorase act	PMI act hi M6P
COC(=O)CNC(=O)C(Cc1ccccc1)NS(=O)(=O)c1ccc2c(c1)c(=O)n(C)c(=O)n2C (stereo not given)	-5.2	0.9	-1.7	0.9	0.9
Cc1cc(C)cc(OCC(=O)Nc2ccc3c(c2)C(=O)c2ccccc2C3=O)c1	-5.4	1.3	-5.6	1	1.4
COc1ccc(N2C(=O)C3ON(C4SC(=S)N(C)C4(C)C)C(c4ccc(Cl)cc4)C3C2=O)cc1 (stereo not given)	2.5	0.8	-4.7	0.9	0.9
Cn1c(=O)c2c(ncn2CC(=O)OCC(=O)NCc2ccccc2Cl)n(C)c1=O	-1.7	0.9	-4.7	0.9	0.9
COc1ccc(Br)cc1S(=O)(=O)NCCN1CCOCC1	4.1	1.1	1.6	1	1
COc1cc(CN2CCN(c3ccccc3C)CC2)cc([N+](=O)[O-])c1O	17.0	1	7.1	0.8	0.9
CC(C)Oc1ccc(/C(O)=C2/C(=O)C(=O)N(CCN(C)C)C2c2ccco2)cc1 (stereo not given)	3.2	0.9	88.7*	0.9	1
Cc1nn(C)c(C)c1NC(=O)CCl	2.4	1	-0.4	0.8	1
CN(C)C=NC(=O)c1cn(-c2ccc(F)cc2)c(=O)c2ccccc12	11.0	1	-3.2	1	1.1
CC1CCCCN1C(=O)COc1ccccc1F (stereo not given)	-1.2	1	-4.9	0.8	1
COc1ccc(C(c2c(C)[nH]n(-c3ccccc3)c2=O)c2c(C)[nH]n(-c3ccccc3)c2=O)cc1OC	22.0	1	88.1*	0.8	1
COc1cc(CN2CCN(c3ccc(C)cc3)CC2)cc([N+](=O)[O-])c1O	4.2	0.9	85.6*	0.9	0.9
CCOC(=O)C1(Cc2ccccc2C(F)(F)F)CCN(CC2CC2)CC1	15.9	1	57.4*	0.9	1
COc1ccc(C2c3c(-c4ccccc4O)n[nH]c3C(=O)N2CCc2ccc(OC)c(OC)c2)cc1 (stereo not given)	-8.2	0.9	89.3*	0.9	0.9
C/C(=N\NC(=S)Nc1cccc(C)c1)c1ccccc1	-2.6	1	-4.0	0.8	1
CCOC(=O)c1ccc(NC(=O)CSCc2ccco2)cc1	-1.9	0.8	88.6*	0.8	0.9
CC(=O)N1CCN(CC(=O)Nc2ccccc2Sc2ccccc2)CC1	-1.0	0.9	48.1	0.8	0.9
CCN(CC)Cc1c(C(=O)N2CCc3ccccc3C2)nc2ccc(Cl)cn12	-5.0	1	-0.3	0.9	0.9
O=C(C1CC1)N1CCc2cc(S(=O)(=O)NC3CCN(Cc4ccccc4)CC3)ccc21	7.2	1	59.3*	0.9	1
CCCNC(=O)CCc1c(C)nc2nc(C)nn2c1C	-5.0	1.1	-7.6	1	1.1
COc1ccc(C(=O)CC(=O)c2ccccc2O)cc1OC	-4.1	1	9.1	0.9	1.1
CC(C)CCNC(=O)CCCCn1c(=O)[nH]c2ccsc2c1=O	-12.3	0.9	-9.0	0.9	1
COc1ccc(CC(=O)Nc2nc3ccccc3s2)cc1S(=O)(=O)N1CCOCC1	-8.0	1	3.3	0.8	1
CCN(CC#CCC1(O)c2ccccc2-c2ccccc21)C(C)C	0.3	0.8	-5.1	0.9	0.9
COc1ccc(-c2csc(N(C)C(=O)c3cccs3)n2)cc1	-13.0	0.9	-10.2	0.9	1
SMILES	WT yeast gro inh	PMI activator	L major viab	Diaphorase act	PMI act hi M6P
O=C(Nc1ccccc1F)Nc1ccccc1OC(F)F	5.1	1	4.3	1	1
CCCCNc1ccccc1C(=O)OCC(=O)Nc1ccc(S(N)(=O)=O)cc1	0.4	0.9	78.3*	0.8	0.9
CSc1ccc(/C=C(\C#N)C(=O)Nc2cccc(C)c2)cc1	-5.5	0.8	29.8	0.8	0.7
CCOC(=O)c1cc(-c2ccc3c(c2)OCO3)nc2onc(C)c12	78.2*	0.9	14.9	0.8	0.9
C(=N\Nc1nc2ccccc2[nH]1)/c1cccs1	-2.9	0.9	98.1*	0.9	1
COc1ccc(N(C(C)=O)S(=O)(=O)c2cccc3cccnc23)cc1	-22.9	1	54.1*	0.9	1
Cc1nnc(N/N=C/c2cc([N+](=O)[O-])c(N3CCC(C)CC3)cc2N2CCC(C)CC2)n1N	7.6	0.9	99.7*	0.9	1.1
N#C/C(=C\c1ccc(-c2cccc([N+](=O)[O-])c2)o1)C(=O)N1CCOCC1	-3.6	1	5.8	0.9	1
CC1(C)CC(NC(=S)NCc2ccc3c(c2)OCO3)CC(C)(C)N1	0.9	1	-4.5	0.9	1
CCOc1ccc2nc(NC(=O)c3ccoc3C)sc2c1	79.4*	1	42.1	0.9	1
COCCCNC(=O)/C(C#N)=C/c1cccc(NC(=O)c2ccccc2Cl)c1	1.4	1	75.0*	0.9	1.1
Cc1oc(-c2cccc3ccccc23)nc1CN1CCN(c2ncnc3ccccc23)CC1	62.7*	0.8	14.2	0.7	0.8
COc1ccc(-c2csc(Cc3nnc4n3CCCCC4)n2)cc1OC	-16.2	1.1	59.6*	0.9	1
C=CCc1cccc2cc(C(=O)Nc3ccc(S(=O)(=O)Nc4nnc(CC)s4)cc3)c(=O)oc12	-11.5	1	-10.4	0.5	1.1
CCN(CC)CCOC(=O)c1ccc(NC(=O)CNC(=O)C2CCCCC2)cc1	12.8	1.1	-5.7	0.9	1.1
COc1ccc(-c2cc(C(=O)Nc3cc(S(=O)(=O)N4CCOCC4)ccc3N3CCOCC3)c3ccccc3n2)cc1	-2.5	1.2	65.0*	0.9	1.1
CCN1CC(CN(C)Cc2nc(-c3ccc(C(F)(F)F)cc3)oc2C)CC1=O (stereo not given)	6.6	1	55.7*	1.2	1.1
COc1ccc(C2CC(c3ccc(Br)cc3)=NN2C(=O)c2cccnc2)cc1 (stereo not given)	64.1*	0.8	14.1	0.8	0.9
CCN1CCN(c2cc(C)c3cc(NC(=S)NCc4cccs4)ccc3n2)CC1	0.2	0.9	99.1*	1.1	0.8
Cc1cccc2nc(CSc3nc4cc([N+](=O)[O-])ccc4s3)cn12	22.1	1	-1.8	0.9	1.1
COC(=O)CSc1nc(-c2ccccc2)nc2ccccc12	53.0	0.9	-5.6	0.7	1
CCOC(=O)c1cc2c(=O)n3cccc(C)c3nc2n(Cc2ccco2)c1=NC(=O)c1cccnc1	18.6	1	86.1*	0.7	1.2
O=C(c1cc2sccc2n1Cc1ccc(F)cc1)N1CCCc2ccccc21	42.4	0.9	78.0*	0.9	0.8
COc1ccc(C(=O)C2CCCN(Cc3c[nH]c4ccccc34)C2)c(OC)c1 (stereo not given)	4.6	0.8	62.4*	0.8	0.8
Cc1ccc(S(=O)(=O)N2CCN(CC(=O)NC3CCCc4ccccc43)CC2)cc1C (stereo not given)	48.7	0.8	97.8*	0.8	0.9
CC(NC(=O)OCc1ccccc1)C(=O)NCC(=O)NC(Cc1ccc(OC(C)(C)C)cc1)C(=O)OC(C)(C)C (stereo not given)	-0.2	0.9	52.7*	0.8	1

Bioassay records (PubChem BioAssay)
